Experimental findings from ChEMBL document CHEMBL1154265, “Alkaloids from the leaves of Daphniphyllum subverticillatum” (J Nat Prod, 2009) are described below.

For one data set, the system named is HL-60. The data set can be described thus: Cytotoxicity against human HL60 cells after 72 hrs by MTT assay. In kind it is functional, cell-based. In short, it runs like this:
(§1)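 MTT read-out on HL-60 and P-388 cells, run to earlier published protocols, with pseudolaric acid B as the positive control; IC50 values reported.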

For the next data set, the system named is P388. The data set can be described thus: Cytotoxicity against mouse P388 cells after 72 hrs by MTT assay. In kind it is functional, cell-based. In outline:
as §1
Background: Tetrazolium assays rely on reduction of a dye to a coloured formazan, in cell work by metabolically active cells.

The subject of another data set is Bel-7402. The data set can be described thus: Cytotoxicity against human Bel7402 cells after 72 hrs by sulforhodamine B assay. In kind it is functional, cell-based. In outline: (§2)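 SRB staining on A-549, BEL-7402 and HMEC (human microvascular endothelial) cells, run to earlier published protocols, with pseudolaric acid B as the positive control; IC50 values reported.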
Background: In SRB staining, fixed cells bind dye roughly in proportion to their protein.

Another data set has as its system A549. The data set can be described thus: Cytotoxicity against human A549 cells after 72 hrs by sulforhodamine B assay. In kind it is functional, cell-based. In short, it runs like this:
as §2

A further data set relates to HMEC. The data set can be described thus: Cytotoxicity against human HMEC cells after 72 hrs by sulforhodamine B assay. In kind it is cell-based. As to conditions: for Activity: human, hmec. In outline: as §2

Activity calls are given as the source filed them. No cut-off for these calls is given here.

Turning to `COC(=O)CC[C@]12C3=CCC[C@@H]3CC[C@@H]3C=N[C@@H]1[C@@H](C(C)C)CC[C@@]32C` [DAPHNEZOMINE L METHYL ESTER], the result in the data set with HL-60, with P388, with Bel-7402 and in the data set on A549 was inactive. In addition, in the data set on HMEC, the Activity result is on record as “Non-toxic”.
For `CC[C@@]1(O)CC[C@@]2(CO1)[C@H]1CCC3=C4[C@H](C[C@@H]3O)[C@H](C(=O)OC)C[C@@]42CN(C)C1`, the outcome in the data set on HL-60, in the data set on P388, with Bel-7402 and with A549 was inactive. Moreover, the Activity result in the data set on HMEC was “Non-toxic”.
For the compound `CC(C)[C@H]1CC[C@@]2(C)[C@@H]3C[C@@H](O)[C@]45CCC[C@H]4[C@@]2(CCC(=O)[C@]2(C)CO[C@]4(C)CCC2O4)[C@@H]1N5C3` [HYDROXYCODAPHNIPHYLLINE], the outcome with HL-60, in the data set with P388, in the data set with Bel-7402 and with A549 was inactive. Also, the Activity result in the data set with HMEC was “Non-toxic”.
In the case of `CC(=O)O[C@@H]1CC[C@@]2(C)O[C@@H](O)[C@@]1(C)C2CC[C@@]12[C@@H]3NC4C(CC[C@@]45CCC[C@H]51)[C@]2(C)CC[C@@H]3C(C)C` (stereo not given in full) [DAPHNILONGERIDINE], the IC50 in the data set with HL-60 (HL-60, 72 h) was 9.5 µM; in the data set with P388 (P388, 72 h), 2.4 µM; with Bel-7402 (Bel-7402, 72 h) it was 9.7 µM; in the data set on HMEC (Homo sapiens, HMEC) it was 2.7 µM. Also, the outcome with A549 was inactive.
As to `COC(=O)[C@@H]1C[C@@]23C(=O)[C@@H]4C[C@H]5N(C[C@@H](CCC6=C2[C@@H]1CC6)[C@]53COC(C)=O)C[C@H]4C` [SUBDAPHNIDINE A], the result in the data set on HL-60, with P388, in the data set on Bel-7402 and with A549 was inactive. Further, the Activity result in the data set on HMEC is recorded as “Non-toxic”.

Broadly, the IC50 is the concentration that inhibits the measured activity by half. Low values mean greater potency, high ones weaker potency.
